# Bioassay records as filed in PubChem.
# Compounds with a hit are over-represented: about 3.7% of the library has one in this group of screens.
# KCNK3 inh: human KCNK3 channel inhibition, primary screen; O14649; CHO-KCNK3 thallium flux, FluxOR fluorescence; active compounds read low; B-score at 10 µM; actives 0.84% (n = 340,000); AID 602410;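 active means B-score under library mean minus 4 SD, starting fluorescence ratio at most library mean plus 5 SD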;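 further: more negative B-score means stronger inhibition of thallium flux through KCNK3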
# Target sequence (O14649 whole entry, looked up): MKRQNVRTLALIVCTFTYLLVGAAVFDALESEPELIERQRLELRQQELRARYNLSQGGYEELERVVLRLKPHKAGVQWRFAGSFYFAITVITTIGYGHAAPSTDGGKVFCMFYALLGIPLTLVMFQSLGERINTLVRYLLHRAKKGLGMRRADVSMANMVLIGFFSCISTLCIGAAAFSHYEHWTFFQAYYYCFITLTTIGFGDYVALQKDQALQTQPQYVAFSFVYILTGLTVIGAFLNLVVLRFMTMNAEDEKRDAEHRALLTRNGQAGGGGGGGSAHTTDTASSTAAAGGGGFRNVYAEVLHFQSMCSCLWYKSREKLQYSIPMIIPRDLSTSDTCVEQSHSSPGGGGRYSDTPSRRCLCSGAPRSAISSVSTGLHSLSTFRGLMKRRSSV
# hERG protect: shields human hERG channel from block by proarrhythmic agents; Q12809; CHO-hERG, FluxOR thallium flux, dofetilide IC70 present; activation (rescue from dofetilide block), less the hit threshold, % at 10 µM; actives 0.51% (n = 310,000); AID 1511;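 active means activation above the mean of controls blocked by dofetilide plus 5 SD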;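 further: thallium influx through hERG after potassium depolarization seen as dye fluorescence rise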
# KCNQ1 act: human KCNQ1 channel potentiation or activation; P51787; CHO-K1 KCNQ1, thallium flux FluxOR fluorescence; active compounds read high; B-score at 10 µM; actives 0.35% (n = 310,000); AID 2648;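 active means fluorescence ratio B-score, a plate-corrected score, at least three library SD, with initial intensity B-score within 5 SD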
#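 assay system = KCNQ1-transfected CHO-K1 cells | medium = assay buffer with matched DMSO | probe or stimulus = depolarizing K+/Tl+ stimulus, K2SO4 and Tl2SO4 each 12.5 mM in 5x stock | dosing = single dose | incubation = dye 90 min, compound 20 min, room temperature | detection = kinetic FluxOR fluorescence, 10 s baseline plus 110 s post-stimulus | evaluation = ratio B score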
# Kir21 inh: Kir2.1 (mouse) channel inhibition; HEK293-Kir2.1, FluxOR thallium flux fluorescence; active compounds read low; B-score at 10 µM; actives 0.85% (n = 310,000); AID 1672;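 active means fluorescence ratio B-score at or below minus 3 SD of library scores, with starting-brightness B-score within 2 SD, cut at about -4.2 in these data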;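 further: channel flux triggered by added potassium and thallium sulfate stimulus; B-score of peak minus minimum fluorescence over baseline after thallium stimulus; more negative B-score means stronger Kir2.1 block with less thallium influx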
# KCNQ1 inh: blocks the human KCNQ1 potassium channel. P51787. CHO-K1 KCNQ1, FluxOR thallium flux fluorescence; active compounds read high. B-score at 10 µM. actives 1.3% (n = 310,000). AID 2642;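 active means compounds whose thallium flux B-score, printed positive for inhibition, exceeds three library SD while starting fluorescence stays within three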;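 further: channel opened by potassium depolarization with thallium stimulus after 20 min compound exposure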
# KCNK9 inh: blocks the human KCNK9 two-pore domain potassium channel | Q9NPC2 | HEK293 KCNK9, FluxOR thallium flux fluorescence; active compounds read low | B-score at 10 µM | actives 1.2% (n = 310,000) | AID 488922;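 active means ratio B-score over 3 SD below the library mean, with starting fluorescence within 5 SD of its mean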;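 further: negative B-score means less thallium flux so channel inhibition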
# A number is an active result; – = inactive; · = no result shown.
SMILES,KCNK3 inh,hERG protect,KCNQ1 act,Kir21 inh,KCNQ1 inh,KCNK9 inh
Clc1ccc(C(c2ccccc2Cl)C(Cl)Cl)cc1 (stereo unspecified),-8.9,·,·,·,·,·
NC(=O)c1ccccc1NC(=O)N1CCOCC1,–,–,9,–,–,–
OC(COCc1ccccc1)CN1CCc2ccccc2C1 (stereo unspecified),–,–,–,–,–,–
O=C(COC(=O)/C=C/c1ccc(F)cc1)NCc1ccco1,–,39,–,–,–,–
CCOC(=O)C1CCCN(C(=O)C(=O)c2cn(CC(=O)N3CCOCC3)c3ccccc23)C1 (stereo unspecified),–,–,–,–,–,–
COc1ccc(N2C(C(C)=O)=NN(c3ccccc3)C2c2cccs2)cc1 (stereo unspecified),–,–,–,–,7,–
O=C(NCc1cccnc1)Nc1ccc(Cl)cc1Cl,–,–,–,–,–,–
CSc1cccc(NC(=O)CN2C(=O)c3ccccc3S2(=O)=O)c1,–,6.5,21,–,–,–
COc1ccccc1C(CCN(Cc1ccccc1)C(C)=O)c1ccco1 (stereo unspecified),–,–,–,-5.3,–,–
Cc1cccc2cc(CN(C(=S)NCC(C)C)C3CCCC3)c(=O)[nH]c12,–,–,–,–,–,–
Cc1cc(C)c2nc(N3CCCN(C(=O)c4cnccn4)CC3)c(C#N)cc2c1,–,–,–,-5,–,–
Cc1cc(C)nc(/N=C(\N)Nc2ccc(CC(=O)OC(C)C)cc2)n1,–,–,10,–,–,–
C/C(=N\Nc1nc(C)c(C)s1)c1ccc([N+](=O)[O-])cc1,–,30,19,–,–,–
O=C(CCC1N=C2c3ccccc3N=C(SCc3ccc(F)cc3)N2C1=O)NCc1ccco1 (stereo unspecified),–,–,–,–,–,–
CN(C)c1ccc(/C=N/NC(=O)c2nnn(-c3nonc3N)c2COc2ccc(F)cc2)cc1,–,–,–,–,–,–
COc1cccc(CN2C[C@]34C=C[C@@H](C[C@@H]3S2(=O)=O)O4)c1,–,–,–,–,–,–
Cc1ccccc1N1CCN(Cc2c[nH]c3ccccc23)CC1,–,–,–,-5.5,6,–
Cc1cc(C)c(C)c(OCCNCc2ccccc2)c1,–,–,–,-5.52,–,–
CC1CC(C)CN(C(=O)C(C)N2CCN(S(=O)(=O)c3ccc(Br)s3)CC2)C1 (stereo unspecified),–,·,·,·,·,·
CCN1CCN(S(=O)(=O)c2ccc(Cl)c(C(=O)Nc3nnc(C)s3)c2)CC1,–,–,–,–,–,–
CCOc1ccc(CCNC(=O)c2cc(-c3ccccc3)c(N3CCOCC3)s2)cc1OCC,–,–,–,–,6,–
C=C[C@]1(C)C=C2CCC3[C@](C)(CCC[C@@]3(C)C(=O)O)C2CC1 (stereo partly specified),–,–,9,–,–,–
Cc1onc(-c2ccccc2Cl)c1C(=O)NC1CCCCCC1,–,–,–,–,–,–
O=C(N/N=C/c1cc(Cl)cc(Cl)c1O)c1ccncc1,–,–,–,–,7,–
CCOc1ccc(-n2cnc3sc(C)c(C)c3c2=O)cc1,–,5.6,–,–,–,–
SMILES,KCNK3 inh,hERG protect,KCNQ1 act,Kir21 inh,KCNQ1 inh,KCNK9 inh
CN1CCN(S(=O)(=O)c2cccc(C(=O)Nc3nc(-c4ccccc4)cs3)c2)CC1,–,–,–,–,–,–
O=C(Nc1cccnc1)c1cn(-c2ccccc2)nc1-c1cccs1,–,–,–,–,–,–
CCOC(=O)C1(CCc2ccccc2)CCN(Cc2ccc(OC)cc2)CC1,–,–,–,-5.2,–,–
CCCc1cnc(NCCNCC(O)COc2ccc(Cl)c(Cl)c2)nc1 (stereo unspecified),–,–,–,-6.47,–,–
CC(C)c1ccc(NC(=S)Nc2ccc(OC(F)(F)F)cc2)cc1,–,–,–,–,10,–
Clc1ccc(-c2nnc(CSc3nnc(-c4cccs4)n3Cc3ccccc3)o2)cc1,-8.84,–,–,–,8,–
CC(=O)Nc1ccc(S(=O)(=O)N(C)Cc2cnn(C)c2)cc1,–,–,–,–,–,–
Cc1cc(C)c(C#N)c(N2CCN(Cc3ccccc3)CC2)n1,–,–,–,-4.5,–,–
CCCCN(C(=O)c1ccc(N(C)S(=O)(=O)c2ccc(C)cc2)cc1)c1c(N)n(CC(C)C)c(=O)[nH]c1=O,–,·,·,·,·,·
Cc1oc(-c2cccs2)nc1CNC[C@H]1O[C@@H](n2cnc3c(N)ncnc32)[C@H](O)[C@@H]1O,–,·,·,·,·,·
